Measurements: ChEMBL document CHEMBL1140578, “Solid-phase synthesis and biological evaluation of a uridinyl branched peptide urea library” (2007)
In brackets after ≈: the same amount, converted by molar mass. Activity calls are given as the source filed them. No cut-off for these calls is given here.

Assays:
[1] = tested on: Enterococcus faecalis; experiment: Antimicrobial activity against Enterococcus faecalis; format: functional, organism-based
[2] = tested on: Mycobacterium tuberculosis; experiment: Antituberculosis activity against Mycobacterium tuberculosis H37Rv by micro-broth dilution method; format: functional
Summary of the method: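 M. tuberculosis H37Rv grown in Middlebrook 7H9 ADC medium and tested by microbroth dilution per CLSI guidelines, with 2×10^4 bacteria per well. Compounds were dissolved and diluted in DMSO (4 μl into 196 μl). The primary screen used 20, 10 and 5 μg/ml based on recovered yield. Resynthesized compounds were run as 1:1 serial dilutions from 200 to 1.56 μg/ml to give MIC90. Controls were no drug and isoniazid.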

[3] = tested on: Escherichia coli; experiment: Antimicrobial activity against Escherichia coli K12; format: functional, organism-based
[4] = tested on: Bacillus subtilis; experiment: Antimicrobial activity against Bacillus subtilis; format: functional, organism-based
[5] = tested on: Staphylococcus aureus; experiment: Antimicrobial activity against methicillin-susceptible Staphylococcus aureus; format: functional, organism-based
[6] = tested on: Bacillus anthracis; experiment: Antimicrobial activity against Bacillus anthracis Sterne; format: functional, organism-based

SMILES	Activity [1]	MIC90 [2] [µg/mL]	Activity [3]	Activity [4]	Activity [5]	Activity [6]
CCCCCCNC(=O)N[C@@H](Cc1c[nH]c2ccccc12)C(=O)N[C@@H](CNC(=O)[C@@H](N)Cc1c[nH]c2ccccc12)C(=O)NC[C@H]1O[C@@H](n2ccc(=O)[nH]c2=O)[C@H](O)[C@@H]1O	inactive	25 (≈ 30.2 µM)	inactive	inactive	inactive	inactive
CSCC[C@H](NC(=O)NCCc1ccccc1)C(=O)N[C@@H](CNC(=O)[C@@H](N)Cc1ccc([N+](=O)[O-])cc1)C(=O)NC[C@H]1O[C@@H](n2ccc(=O)[nH]c2=O)[C@H](O)[C@@H]1O	inactive	100 (≈ 125 µM)	inactive	inactive	inactive	inactive
CC(=O)c1cccc(NC(=O)N[C@@H](Cc2c[nH]c3ccccc23)C(=O)N[C@@H](CNC(=O)[C@@H](N)Cc2c[nH]c3ccccc23)C(=O)NC[C@H]2O[C@@H](n3ccc(=O)[nH]c3=O)[C@H](O)[C@@H]2O)c1	inactive	50 (≈ 57.9 µM)	inactive	inactive	inactive	inactive
COc1ccc(NC(=O)N[C@@H](Cc2ccc(O)cc2)C(=O)N[C@@H](CNC(=O)[C@@H](N)Cc2ccc([N+](=O)[O-])cc2)C(=O)NC[C@H]2O[C@@H](n3ccc(=O)[nH]c3=O)[C@H](O)[C@@H]2O)cc1	inactive	12.5 (≈ 15 µM)	inactive	inactive	inactive	inactive
CCCNC(=O)N[C@@H](Cc1c[nH]c2ccccc12)C(=O)N[C@@H](CNC(=O)[C@@H](N)Cc1c[nH]c2ccccc12)C(=O)NC[C@H]1O[C@@H](n2ccc(=O)[nH]c2=O)[C@H](O)[C@@H]1O	inactive	100 (≈ 127 µM)	inactive	inactive	inactive	inactive
N[C@@H](Cc1c[nH]c2ccccc12)C(=O)NC[C@H](NC(=O)[C@H](Cc1c[nH]c2ccccc12)NC(=O)NCCc1ccccc1)C(=O)NC[C@H]1O[C@@H](n2ccc(=O)[nH]c2=O)[C@H](O)[C@@H]1O	inactive	50 (≈ 58.9 µM)	inactive	inactive	inactive	inactive
CCCCCCNC(=O)N[C@@H](Cc1ccc(O)cc1)C(=O)N[C@@H](CNC(=O)[C@@H](N)Cc1c[nH]c2ccccc12)C(=O)NC[C@H]1O[C@@H](n2ccc(=O)[nH]c2=O)[C@H](O)[C@@H]1O	inactive	12.5 (≈ 15.5 µM)	inactive	inactive	inactive	inactive
COc1ccc(NC(=O)N[C@@H](Cc2c[nH]c3ccccc23)C(=O)N[C@@H](CNC(=O)[C@@H](N)Cc2c[nH]c3ccccc23)C(=O)NC[C@H]2O[C@@H](n3ccc(=O)[nH]c3=O)[C@H](O)[C@@H]2O)cc1	inactive	12.5 (≈ 14.7 µM)	inactive	inactive	inactive	inactive
CC(=O)c1cccc(NC(=O)N[C@@H](Cc2c[nH]c3ccccc23)C(=O)N[C@@H](CNC(=O)[C@@H](N)CC(N)=O)C(=O)NC[C@H]2O[C@@H](n3ccc(=O)[nH]c3=O)[C@H](O)[C@@H]2O)c1	inactive	> 200	inactive	inactive	inactive	inactive
